# Screens: PubChem, several laboratories
# The entries come from a sample that favours hits as a whole.
# ROMK primary – modulates human ROMK potassium channel activity | Tet-inducible ROMK, thallium flux fluorescence; actives lie on both sides | B-score at 10 µM | 130,000 compounds, 2% hits;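 active means signal ratio slope over the read window, or its plate-corrected B-score, at least 3 SD from the plate mean, either direction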;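 further: B-score of the F/F0 ratio slope over 7 to 12 s after thallium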
# Target sequence (P48048 whole entry, looked up): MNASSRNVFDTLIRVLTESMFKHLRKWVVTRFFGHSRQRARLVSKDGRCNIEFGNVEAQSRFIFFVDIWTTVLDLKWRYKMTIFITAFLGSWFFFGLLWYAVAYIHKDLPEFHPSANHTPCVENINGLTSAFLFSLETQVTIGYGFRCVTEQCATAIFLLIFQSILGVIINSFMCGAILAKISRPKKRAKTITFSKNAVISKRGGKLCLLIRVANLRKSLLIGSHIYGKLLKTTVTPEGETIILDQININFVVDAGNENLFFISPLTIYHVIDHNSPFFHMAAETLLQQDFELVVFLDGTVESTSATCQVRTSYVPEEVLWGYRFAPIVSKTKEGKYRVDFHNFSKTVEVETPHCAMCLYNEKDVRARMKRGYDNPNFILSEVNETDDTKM
# Biofilm kill mix – mixtures killing C. albicans biofilm; C. albicans biofilm persisters + clotrimazole, fluorescence viability; primary screen in compound mixtures of four per well; inhibition, % at 7.6 µM; 120,000 compounds, 0.02% hits;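 active means inhibition above 30.3% in the primary screen of four-compound pools, then above 30% when the compound was retested; inconclusive means passed the primary limit but could not be retested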;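 further: compounds exposed to preformed 24 h biofilms for 48 h; 0% = untreated biofilm control and 100% = clotrimazole plus chlorhexidine kill blank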
#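 Probe or stimulus – Clotrimazole 50 µg/mL co-treatment · System – C. albicans biofilms · Schedule – 24 h biofilm formation, then 48 h compound exposure, 37 °C · Evaluation – percent inhibition of biofilm viability · Technique – 2-h Alamar Blue fluorescence, 535/590 nm excitation/emission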
# ROMK hit retest – retested hit modulating human ROMK potassium channel; ROMK thallium flux, fluorescence ratio; active compounds read low; normalized thallium flux (F/F0 slope) at 10 µM; 3,000 compounds, 54% hits; shares compounds with ROMK primary;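 active means Flux at 10 µM at least 3 SD below or above vehicle control mean in one or both replicates; inconclusive means no clear call, values can overlap the other calls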
# * marks the source's active call; other numbers are inactive results; ? = inconclusive; nt = not tested or not shown.
SMILES,ROMK primary,Biofilm kill mix,ROMK hit retest
CC(C)(C)C(=O)Cn1ncc(Br)c(Br)c1=O,1.01,10.2,nt
O=S(=O)(NCc1ccco1)c1cccc2cccnc12,1.33*,nt,0.0789
Cc1ccc2[nH]cc(C(=O)CCl)c2c1,-4.2*,19.2,0.0554*
CN(C)S(=O)(=O)c1cccc(COC(=O)c2ccc(Cl)cc2O)c1,nt,12.9,nt
COc1cc2c(cc1OC)C(c1cccs1)N(C(=O)c1cccc(S(=O)(=O)N(C)C)c1)CC2 (configuration not stated),nt,7.9,nt
COC(=O)c1cccc(-c2ccc(C(c3c(C)[nH][nH]c3=O)c3c(C)[nH][nH]c3=O)o2)c1,-1.36,10.4,nt
COc1ccc(C2OC(=O)Cc3cc(OC)c(OC)cc32)cc1 (configuration not stated),-2.54*,3.5,0.0858
CN1/C(=C/C=C(C#N)C#N)C(C)(C)c2ccccc21,nt,1.6,nt
N#C/C(=C\c1ccncc1)c1nc2ccccc2[nH]1,-5.24*,3.6,0.0511*
CCc1cccc(C)c1NC(=S)NCC(c1cccnc1)N1CCOCC1 (configuration not stated),nt,0.6,nt
Cc1ccsc1CNC1C2CC3CC(C2)CC1C3 (configuration not stated),-1.18,20.5,nt
CCCCCC(=O)Nc1sc(C)c(C)c1C#N,nt,14.8,nt
CCCCCCCOC(=O)C[N+](C)(C)CCOC1CC2CCC1(C)C2(C)C (configuration not stated),nt,7.9,0.043*
Cc1ccc(C2CC(c3cccs3)=NN2C(=O)c2ccco2)o1 (configuration not stated),-5.54*,2.3,?
COc1ccccc1N1C(=O)C2C(C(=O)c3ccccc3)=NN(c3ccccc3)C2C1=O (configuration not stated),nt,17.3,0.0628*
Cc1ccc(C)c(NC(=O)COC(=O)CCC(=O)c2cccs2)c1,-0.0189,8.7,nt
CC(C)CCOC(=O)C[N+](C)(C)CCOC1CC2CCC1(C)C2(C)C (configuration not stated),-4.1*,15.0,0.0515*
O=C(c1nnsc1S(=O)(=O)c1ccc(Cl)cc1)N1CCOCC1,-0.124,18.9,nt
COc1ccccc1C(=O)NC1CCCCCCC1,-1.32,16.1,nt
O=C(C1=C[C@H](C2CC2)C[C@H](OCc2ccc(CO)cc2)O1)N1CCOCC1,nt,14.7,nt
COc1ccc(CCN2C(=NC(=O)C(C)C)SC3CS(=O)(=O)CC32)cc1OC (configuration not stated),0.561,20.3,nt
O=S(=O)(NCc1ccc(Cl)cc1)c1cccc2cccnc12,0.946,14.7,nt
Nc1nc(CCl)nc(N(c2ccccc2)c2ccccc2)n1,nt,19.7,nt
O=C(Nc1ccccc1)n1cc(-c2ccccn2)c(N2CCOCC2)n1,nt,16.6,nt
Cc1ccc(NC(=O)Nc2c(Cl)cccc2Cl)cn1,nt,18.6,nt
SMILES,ROMK primary,Biofilm kill mix,ROMK hit retest
O=[N+]([O-])c1ccc(Sc2n[nH]c(-c3ccc(Cl)cc3Cl)n2)nc1,nt,nt,0.0599*
COC(=O)[C@@]1(Cc2ccccc2)[C@@H]2C(=CC(=O)[C@H]2CC(=O)C(=O)N(C)C)CN1C(=O)c1ccccc1,-4.6*,11.2,0.0492*
CC1(C)CC(=O)C2=C(C1)OC(N)=C(C#N)C2CCc1ccccc1 (configuration not stated),-5.07*,nt,0.0718
CCN(CC)CCN(C)C1CCC(c2ccccc2)CC1 (configuration not stated),-0.679,2.6,nt
COc1ccc(NC(=O)N2CCC(n3cnc4ccccc43)CC2)cc1,0.0348,9.5,nt
O=[N+]([O-])c1cc(C(F)(F)F)ccc1N1CCN(S(=O)(=O)c2ccc3c(c2)CCCC3)CC1,nt,8.4,nt
Cc1cccc(-c2csc(N)c2C(=O)OC(C)C)c1,0.484,3.9,nt
CCC(C(=O)NNC(=O)c1cnccn1)c1ccccc1 (configuration not stated),0.606,6.5,nt
CN(C)C(=O)c1ccc(COc2ccccc2Br)o1,-0.891,nt,nt
COc1cccc(N2CCN(c3ncnc4c3[nH]c3ccc(F)cc34)CC2C)c1 (configuration not stated),-2.95*,nt,0.057*
Cc1ccccc1OCC(O)Cn1c(NCc2ccco2)nc2c1c(=O)[nH]c(=O)n2C (configuration not stated),-0.109,nt,nt
Clc1c(Cl)c(Cl)c2n[nH]nc2c1Cl,nt,8.5,nt
CCCCOc1ccc(C)cc1CN(CCO)CCO,1.15,nt,nt
CN(Cc1ccc(Cl)cc1)C(=O)CCl,-4.66*,11.7,?
CCN(CC)C(=O)CCSc1nnc(-c2ccco2)o1,1.27,4.0,0.0726
Cc1ccc(N2C(=O)c3ccccc3C2=O)cc1,0.254,17.3,nt
Cc1ccc(NC(=O)COC(=O)Cn2cnc3c2c(=O)n(C)c(=O)n3C)c(Cl)c1,-1.01,2.2,nt
CCOC(=O)NC1(C(F)(F)F)NC(=O)N(c2ccc(F)cc2)C1=O (configuration not stated),0.792,6.6,nt
CCc1ccc(OCC(=O)c2c(O)c3ccccc3oc2=O)cc1,0.648,17.1,nt
O=C(C[n+]1cc(-c2ccc(Cl)cc2)n2c1CCC2)N1c2ccccc2Sc2ccccc21,-1.99,21.8,nt
COc1ccc2c(c1)[nH]c1c(=O)n(CCN(C)C)cnc12,0.892,nt,nt
O=C(NCC1CCCO1)c1cncc(Br)c1 (configuration not stated),0.512,-3.6,nt
O=C1CN(C(=O)CSc2nc(-c3ccc(Cl)cc3)cs2)c2ccccc2N1,nt,16.8,nt
COc1cc(C(=O)Nc2ccc3c(c2)N(C(=O)CN2CCN(C)CC2)c2ccccc2CC3)cc(OC)c1OC,nt,25.0,nt
O=C1CCSc2cccc3cccc(c23)N1,0.127,nt,nt
SMILES,ROMK primary,Biofilm kill mix,ROMK hit retest
NNC(=O)c1ccc(COc2cccc3ccccc23)cc1,nt,7.9,nt
Cc1ccc(Nc2nc(COC(=O)COc3ccc(C=O)cc3)cs2)cc1,nt,6.7,nt
COc1ccc(N2CCc3c(C)nc4c(OC)cc(OC)cc4c32)cc1,-1.58,14.4,nt
NC(N)=N/N=C/c1ccc2cccc(OCc3ccccc3)c2n1,-3.7*,4.2,0.0489*
CCOC(=O)C(=CNc1cc(C)nn1-c1ccc(Cl)cc1)C(=O)OCC,0.313,nt,nt
O=c1[nH][nH]c(-c2ccccc2)c1C=Nc1ccc(OC(F)(F)F)cc1,-0.878,13.9,nt
CCOC(=O)N/N=C/c1c(F)cccc1F,-0.437,0.1,nt
CCCOC(=O)C[N+](C)(C)CCOC1CC2CCC1(C)C2(C)C (configuration not stated),nt,13.0,nt
CCN(CC)C(=O)CCSc1nnc(-c2ccncc2)o1,0.838,13.9,nt
Nc1nc(Nc2ccccc2)sc1C(=O)c1ccccc1,nt,2.0,?
O=C1CCCc2cc3c(cc21)CC1(C3)Cc2cc3c(cc2C1)C(=O)CCC3,nt,4.6,nt
COc1ccc(CN2CCN(CC(O)Cn3c4ccccc4c4ccccc43)CC2)cc1 (configuration not stated),-3.57*,12.0,0.0601*
COc1ccc(N(CC(=O)O)S(=O)(=O)c2ccc(C)cc2)cc1Cl,-0.121,-2.8,nt
CCOc1ccc(NC(=S)N(CCOC)C(C)c2ccco2)cc1 (configuration not stated),nt,13.3,nt
O=C(NC(=S)Nc1ccc(O)cc1)c1ccccc1Cl,-1.35e-05,13.1,nt
CN1C(=O)/C(=C\C=C2/CCCN2C)N(C)C1=S,-1.61,18.7,nt
COc1cc(/C=C(\C#N)C(=O)N2CCOCC2)cc(Br)c1O,nt,10.4,nt
CCN(CC)C(=O)CC(c1ccccc1)c1ccco1 (configuration not stated),nt,nt,0.0844
